Test results taken from ChEMBL document CHEMBL4257584, “Sterol 14α-Demethylase Structure-Based Optimization of Drug Candidates for Human Infections with the Protozoan Trypanosomatidae” (J Med Chem, 2018).

Legend:
[1] = Drug uptake in BALB/c mouse liver at 25 mg/kg, po via gavage measured after 4 hrs post dose by […]; assay type: ADME, organism-based; conditions: read-out: Drug uptake
Outline: (§1)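 BALB/c mice get a single oral gavage dose of 25 mg/kg; tissues are collected 4 h post-dose. About 100 mg tissue is diluted 5-fold in PBS and homogenized. Homogenate is extracted as for plasma (ketoconazole internal standard, acetonitrile extraction) and quantified by HPLC-UV at 291 nm, 0.1 μM detection limit, n=2.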

[2] = Drug uptake in BALB/c mouse lungs at 25 mg/kg, po via gavage measured after 4 hrs post dose by […]; assay type: ADME, organism-based, Lung; conditions: read-out: Drug uptake; outline: as §1
[3] = Half life in CD1 mouse liver microsomes at 1 uM preincubated for 5 mins followed by NADPH addition and measured by LC/MS/MS analysis; assay type: ADME, microsome
[4] = Drug uptake in BALB/c mouse blood at 25 mg/kg, po via gavage measured after 4 hrs post dose by […]; assay type: ADME, organism-based; conditions: read-out: Drug uptake; outline: as §1
[5] = Maximum plasma concentration in BALB/c mouse at 25 mg/kg, po via gavage by […]; assay type: ADME, organism-based; set-up: dose 25 mg/kg, route oral
Outline: (§2)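 Single oral gavage dose of 25 mg/kg in BALB/c mice; blood sampled at 1, 2, 4, 6, 10, 16, 24 h. Plasma is diluted in PBS with ketoconazole internal standard, extracted with 80% acetonitrile, dried and redissolved. Analysed by reversed-phase HPLC with UV at 291/250 nm, 0.1 μM detection limit. Lifetime is time until undetectable.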

[6] = Intrinsic clearance in human liver microsomes at 1 uM preincubated for 5 mins followed by NADPH addition and measured after 45 mins by LC/MS/MS analysis; assay type: ADME, microsome; conditions: read-out: CLH
[7] = Hepatic clearance in CD1 mouse liver microsomes at 1 uM preincubated for 5 mins followed by NADPH addition and measured after 45 mins by LC/MS/MS analysis; assay type: ADME, microsome
[8] = Drug uptake in BALB/c mouse brain at 25 mg/kg, po via gavage measured after 4 hrs post dose by […]; assay type: ADME, organism-based; conditions: read-out: Drug uptake; outline: as §1
[9] = Hepatic clearance in Sprague-Dawley rat liver microsomes at 1 uM preincubated for 5 mins followed by NADPH addition and measured after 45 mins by LC/MS/MS analysis; assay type: ADME, microsome
Outline: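 Pooled liver microsomes at 0.5 mg/mL: human (mixed gender), male Sprague-Dawley rat, or male CD-1 mouse, with test compound at 1 μM, triplicate. In vitro t1/2 is scaled to CLint (45 mg microsomes/g liver; 45 g liver/kg scaling factor). CLhep uses well-stirred model with hepatic blood flow 21 (human), 70 (rat), 90 (mouse) mL/min/kg.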

[10] = Drug uptake in BALB/c mouse heart at 25 mg/kg, po via gavage measured after 4 hrs post dose by […]; assay type: ADME, organism-based; conditions: read-out: Drug uptake; outline: as §1
[11] = Half life in Sprague-Dawley rat liver microsomes at 1 uM preincubated for 5 mins followed by NADPH addition and measured by LC/MS/MS analysis; assay type: ADME, microsome
[12] = Drug uptake in BALB/c mouse spleen at 25 mg/kg, po via gavage measured after 4 hrs post dose by […]; assay type: ADME, organism-based; conditions: read-out: Drug uptake; outline: as §1
[13] = Intrinsic clearance in CD1 mouse liver microsomes at 1 uM preincubated for 5 mins followed by NADPH addition and measured after 45 mins by LC/MS/MS analysis; assay type: ADME, microsome; conditions: read-out: CLH
[14] = Plasma concentration in BALB/c mouse assessed as time until the compound becomes undetectable at 25 mg/kg, po via gavage […]; assay type: ADME, organism-based; conditions: in vivo; outline: as §2
[15] = Cmax in BALB/c mouse at 25 mg/kg, po via gavage measured after 2 hrs post dose by […]; assay type: ADME, organism-based; set-up: dose 25 mg/kg, route oral; conditions: in vivo; outline: as §2
[16] = Hepatic clearance in human liver microsomes at 1 uM preincubated for 5 mins followed by NADPH addition and measured after 45 mins by LC/MS/MS analysis; assay type: ADME, microsome
[17] = Lipophilicity, log P of the compound; assay type: physicochemical; conditions: octanol/water
[18] = Half life in human liver microsomes at 1 uM preincubated for 5 mins followed by NADPH addition and measured by LC/MS/MS analysis; assay type: ADME, microsome
[19] = Intrinsic clearance in Sprague-Dawley rat liver microsomes at 1 uM preincubated for 5 mins followed by NADPH addition and measured after 45 mins by LC/MS/MS analysis; assay type: ADME, microsome; conditions: read-out: CLH
[20] = tested on: Mus musculus; assay: Drug metabolism in mouse plasma assessed as glucuronidation of the N-pyridinyl site formation at 25 mg/kg, po by HPLC analysis; assay type: ADME, organism-based; conditions: in vivo

Row | concentration at 4 h [1] [µM] | concentration at 4 h [2] [µM] | concentration at 4 h [4] [µM] | Cmax [5] [µM] | CLint scaled at 1 µM [6] [mL/min/kg] | CLhep predicted at 1 µM [7] [mL/min/kg] | concentration at 4 h [8] [µM] | CLhep predicted at 1 µM [9] [mL/min/kg] | concentration at 4 h [10] [µM] | concentration at 4 h [12] [µM] | CLint scaled at 1 µM [13] [mL/min/kg] | CLhep predicted at 1 µM [16] [mL/min/kg] | logP [17] | CLint scaled at 1 µM [19] [mL/min/kg] | SMILES | other results
1 | 21 | 8 | 9 | 28 | 20.9 | 24.8 | 0.1 | 46.9 | 5 | 5 | 34.2 | 10.5 | 5.68 | 142 | O=C(N[C@@H](Cn1ccnc1)c1ccc(-c2ccccc2)cc1Cl)c1ccc(-c2nnc(-c3ccccc3)o2)cc1 | t1/2 ([3]; mouse, microsomes, 1 µM): 160 min; t1/2 ([11]; microsomes, 1 µM): 20 min; Time [14]: < 10 h; Cmax [15]: 28 µM; t1/2 ([18]; microsomes, 1 µM): 60 min
2 | 0.4 | 1 | < 0.1 | < 0.1 | 23.5 | 47.1 | < 0.1 | 29.9 | 0.1 | < 0.1 | 99 | 11.1 | 5.27 | 52.3 | O=C(N[C@@H](Cn1ccnc1)c1ccc(-c2ccc(F)cc2)cc1Cl)c1ccc(-c2nnc(-c3ccncc3)o2)cc1 | half-life at 1 µM ([3]; CD1, mouse, liver microsomes): 55 min; Drug metabolism [20]: Metabolite_Detected; half-life at 1 µM ([11]; Sprague-Dawley, liver microsomes): 54 min; half-life at 1 µM ([18]; liver microsomes): 53 min
